Test results taken from ChEMBL document CHEMBL1124895, “Synthesis and biological evaluation of some cyclic phosphoramidate nucleoside derivatives” (1990).
Values after ≈ are worked out from the molar mass of the structure shown.

Experiments:
Type in all cases: functional
FM3A [1] = assay: Inhibitory activity against FM3A TK- cell line; conditions: Mus musculus, read-out: ID50 (the source's name)
How it was run: (§1)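 Tumour cells, (5-7.5) × 10^4 per well in growth medium, exposed to varying compound concentrations and allowed to proliferate 48 or 72 h at 37 °C in humidified CO2 atmosphere; cell counts by Coulter counter; value is 50% inhibitory dose. FM3A TK- and TK-/HSV-2 TK+ lines derived from FM3A/0 and grown in the same medium.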

FM3A [2] = assay: Inhibitory activity against FM3A/0 cell line; conditions: Mus musculus, read-out: ID50 (the source's name); how it was run: as §1
FM3A [3] = assay: Inhibitory activity against FM3A TK-/HSV-2 TK+ cell line; conditions: Mus musculus, […] TK-/HSV-2 TK+; read-out: ID50 (the source's name); how it was run: as §1
L1210 = assay: Inhibitory activity against L1210 cell line; conditions: Mus musculus, read-out: ID50 (the source's name); how it was run: as §1
MOLT-4F = assay: Inhibitory activity against Molt/4F cell line; conditions: Homo sapiens, read-out: ID50 (the source's name); how it was run: as §1
Raji = assay: Inhibitory activity against Raji cell line; conditions: Homo sapiens, read-out: ID50 (the source's name); how it was run: as §1
[4] = Antiviral Activity against herpes simplex virus-1 (F) in rabbit kidney cell; conditions: Oryctolagus cuniculus
[5] = Antiviral Activity against herpes simplex virus-1 (KOS) in rabbit kidney cell; conditions: Oryctolagus cuniculus
[6] = Antiviral Activity against herpes simplex virus-1 (McIntyre) in rabbit kidney cell; conditions: Oryctolagus cuniculus
[7] = Antiviral Activity against herpes simplex virus-1 TK- B2006 in rabbit kidney cell; conditions: Oryctolagus cuniculus
[8] = Antiviral Activity against herpes simplex virus-1 TK- VMW 1837 in rabbit kidney cell; conditions: Oryctolagus cuniculus
[9] = Antiviral Activity against herpes simplex virus-2 (G) in rabbit kidney cell; conditions: Oryctolagus cuniculus
[10] = Antiviral Activity against herpes simplex virus-2 (Lyons) in rabbit kidney cell; conditions: Oryctolagus cuniculus
[11] = Antiviral Activity against vaccinia virus in rabbit kidney cell; conditions: Oryctolagus cuniculus
[12] = Antiviral Activity against vesicular stomatitis virus in rabbit kidney cell; conditions: Oryctolagus cuniculus
[13] = Antiviral Activity against herpes simplex virus-2 (196) in rabbit kidney cell; conditions: Oryctolagus cuniculus
Mus musculus [14] = assay: Tested for the appearance of skin lesions or paralysis of the legs after 39 days when administered intraperitoneally at 100 mg/kg per day; conditions: route intraperitoneal
How it was run: (§2)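 Athymic nu/nu mice, 25-30 days old, 15-20 g, inoculated intracutaneously in lumbosacral area with TK- HSV-1 VMW 1837, 10^5 CCID50 in 50 μL; intraperitoneal dosing 100 mg/kg per day, twice daily for 5 days from infection, in carboxymethylcellulose or water. Mean day of lesions/hind-leg paralysis and mean survival recorded over 39 days; survivors counted as 39-day.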

Mus musculus [15] = assay: Tested for the appearance of skin lesions or paralysis of the legs after 52 days when applied topically at 10% after 52 days
How it was run: (§3)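 Athymic nu/nu mice, 25-30 days old, 15-20 g, inoculated intracutaneously in lumbosacral area with TK- HSV-1 VMW 1837, 10^5 CCID50 in 50 μL; topical 10% (v/v in DMSO) applied four times daily for 5 days from infection; DMSO placebo. Mean day of lesions/hind-leg paralysis and survival followed 52 days; survivors counted as 52-day.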

Mus musculus [16] = assay: Compound was evaluated in nu/nu mice infected with TK- HSV-1 (VMW-1837) to increase the mean survival time when administered intraperitoneally at 100 mg/kg per day after 39 days; conditions: route intraperitoneal; how it was run: as §2
Mus musculus [17] = assay: Compound was evaluated in nu/nu mice infected with TK- HSV-1 (VMW-1837) to increase the mean survival time when applied topically at 10% after 52 days; how it was run: as §3

| Compound | IC50 (FM3A [1]) [µg/mL] | IC50 (FM3A [2]) [µg/mL] | IC50 (FM3A [3]) [µg/mL] | IC50 (L1210) [µg/mL] | IC50 (MOLT-4F) [µg/mL] | IC50 (Raji) [µg/mL] | MIC [4] [µg/mL] | MIC [5] [µg/mL] | MIC [6] [µg/mL] | MIC [7] [µg/mL] | MIC [8] [µg/mL] | MIC [9] [µg/mL] | MIC [10] [µg/mL] | MIC [11] [µg/mL] | MIC [12] [µg/mL] | MIC [13] [µg/mL] | Activity (Mus musculus [14]) | Activity (Mus musculus [15]) | Mean survival time (Mus musculus [16]) [days] | Mean survival time (Mus musculus [17]) [days] |
| --- | --- | --- | --- | --- | --- | --- | --- | --- | --- | --- | --- | --- | --- | --- | --- | --- | --- | --- | --- | --- |
| CN1CCOP1(=O)OC[C@H]1O[C@@H](n2cc(/C=C/Br)c(=O)[nH]c2=O)C[C@@H]1O (stereo partly specified) | 1.3 (≈ 2.87 µM) | 48 (≈ 106 µM) | 0.0008 (≈ 0.00177 µM) | 90 (≈ 199 µM) | > 100 | > 100 | 0.07 (≈ 0.155 µM) | 0.02 (≈ 0.0442 µM) | 0.04 (≈ 0.0885 µM) | > 400 | > 400 | 10 (≈ 22.1 µM) | 200 (≈ 442 µM) | 20 (≈ 44.2 µM) | > 400 | > 400 | – | – | – | – |
| CN1CC(CC2SCCCS2)OP1(=O)OC[C@H]1O[C@@H](n2cc(/C=C/Br)c(=O)[nH]c2=O)C[C@@H]1O (stereo partly specified) | 32 (≈ 54.8 µM) | 48 (≈ 82.1 µM) | 0.018 (≈ 0.0308 µM) | > 100 | > 100 | > 100 | 150 (≈ 257 µM) | 200 (≈ 342 µM) | > 200 | 150 (≈ 257 µM) | 300 (≈ 513 µM) | 150 (≈ 257 µM) | > 200 | 200 (≈ 342 µM) | > 200 | > 200 | – | – | – | – |
| COC(CC1CN(C)P(=O)(OC[C@H]2O[C@@H](n3cc(/C=C/Br)c(=O)[nH]c3=O)C[C@@H]2O)O1)Sc1ccccc1 (stereo partly specified) | 12.4 (≈ 20.1 µM) | 82 (≈ 133 µM) | 0.003 (≈ 0.00485 µM) | > 100 | > 100 | > 100 | 0.1 (≈ 0.162 µM) | 0.1 (≈ 0.162 µM) | 0.4 (≈ 0.647 µM) | > 400 | > 400 | > 400 | > 400 | ≥ 400 | > 400 | > 400 | – | – | – | – |
| CN1CCOP1(=O)OCCOCn1cnc2c(O)nc(N)nc21 (stereo unspecified) | – | > 100 | – | > 100 | > 100 | > 100 | – | 0.2 (≈ 0.581 µM) | – | – | – | 0.2 (≈ 0.581 µM) | – | 400 (≈ 1160 µM) | > 400 | – | – | – | – | – |
| Nc1nc2c(ncn2COCCO)c(=O)[nH]1 [ACYCLOVIR] | 0.62 (≈ 2.75 µM) | 17 (≈ 75.5 µM) | 0.0009 (≈ 0.004 µM) | 41 (≈ 182 µM) | > 100 | > 100 | 0.1 (≈ 0.444 µM) | 0.2 (≈ 0.888 µM) | 0.2 (≈ 0.888 µM) | 20 (≈ 88.8 µM) | 10 (≈ 44.4 µM) | 0.02 (≈ 0.0888 µM) | 0.1 (≈ 0.444 µM) | 150 (≈ 666 µM) | > 400 | 0.07 (≈ 0.311 µM) | 17.2 | 40.8 | 30.4 | 46.2 |
| O=c1[nH]c(=O)n([C@H]2C[C@H](O)[C@@H](CO)O2)cc1/C=C/Br [BRIVUDINE] | 0.31 (≈ 0.931 µM) | 9.4 (≈ 28.2 µM) | 0.0005 (≈ 0.0015 µM) | 22 (≈ 66 µM) | > 100 | 73 (≈ 219 µM) | 0.01 (≈ 0.03 µM) | 0.02 (≈ 0.06 µM) | 0.01 (≈ 0.03 µM) | 100 (≈ 300 µM) | 300 (≈ 901 µM) | 2 (≈ 6 µM) | 20 (≈ 60 µM) | 7 (≈ 21 µM) | > 400 | 100 (≈ 300 µM) | 10.2 | 8.2 | 33.8 | 39.6 |
